Source: ChEMBL document CHEMBL1629657, “In vitro antimicrobial activity of a new cephalosporin, ceftaroline, and determination of quality control ranges for MIC testing” (2009)
In brackets after ≈: the same amount, converted by molar mass.

Assays:
Format in all cases: functional
[1] = test system: Streptococcus viridans; assay: Antimicrobial activity against Streptococcus viridans group clinical isolate by broth microdilution method
In short: (§1)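 Streptococcal isolates were tested by CLSI broth microdilution in cation-adjusted Mueller-Hinton broth supplemented with 3% lysed horse blood. The read-out was the MIC, with MIC90 (μg/ml) reported per group. Ceftriaxone, levofloxacin and imipenem served as comparators.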

[2] = test system: Streptococcus pneumoniae; assay: Antimicrobial activity against penicillin-susceptible Streptococcus pneumoniae by broth microdilution method; in short: as §1
[3] = test system: Streptococcus pneumoniae; assay: Antimicrobial activity against levofloxacin-resistant Streptococcus pneumoniae by broth microdilution method
In short: (§2)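 CLSI broth microdilution in cation-adjusted Mueller-Hinton broth with 3% lysed horse blood, against streptococcal clinical isolates of the stated phenotype. Ceftaroline was compared with ceftriaxone, levofloxacin and imipenem. Activity was expressed as MICs (MIC90 in μg/ml).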

[4] = test system: Streptococcus pneumoniae; assay: Antimicrobial activity against penicillin-resistant Streptococcus pneumoniae by broth microdilution method; in short: as §2
[5] = test system: Streptococcus pyogenes; assay: Antimicrobial activity against macrolide-resistant Streptococcus pyogenes by broth microdilution method; in short: as §2
[6] = test system: Streptococcus pyogenes; assay: Antimicrobial activity against macrolide-susceptible Streptococcus pyogenes by broth microdilution method; in short: as §2
[7] = test system: Staphylococcus aureus; assay: Antimicrobial activity against methicillin-resistant Staphylococcus aureus by broth microdilution method
In short: (§3)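 Isolates of the stated resistance phenotype were tested by CLSI broth microdilution in unsupplemented cation-adjusted Mueller-Hinton broth. Ceftaroline was compared with ceftriaxone, levofloxacin and imipenem. Activity was expressed as MICs (MIC90 in μg/ml).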

[8] = test system: Streptococcus agalactiae; assay: Antimicrobial activity against Streptococcus agalactiae by broth microdilution method; in short: as §1
[9] = test system: Enterococcus faecium; assay: Antimicrobial activity against Enterococcus faecium by broth microdilution method
In short: (§4)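 Clinical isolates were tested by CLSI broth microdilution in unsupplemented cation-adjusted Mueller-Hinton broth. The read-out was the MIC, reported as MIC90 (μg/ml) per species or phenotypic group. Ceftriaxone, levofloxacin and imipenem were run in parallel as comparators.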

[10] = test system: Pseudomonas aeruginosa; assay: Antimicrobial activity against Pseudomonas aeruginosa by broth microdilution method; in short: as §4
[11] = test system: Staphylococcus aureus; assay: Antimicrobial activity against methicillin-susceptible Staphylococcus aureus by broth microdilution method; in short: as §4
[12] = test system: Klebsiella pneumoniae; assay: Antimicrobial activity against ESBL-negative Klebsiella pneumoniae by broth microdilution method; in short: as §4
[13] = test system: Staphylococcus; assay: Antimicrobial activity against methicillin-susceptible coagulase-negative Staphylococcus by broth microdilution method; in short: as §4
[14] = test system: Staphylococcus aureus; assay: Antimicrobial activity against vancomycin-intermediate Staphylococcus aureus by broth microdilution method; in short: as §4
[15] = test system: Stenotrophomonas maltophilia; assay: Antimicrobial activity against Stenotrophomonas maltophilia by broth microdilution method; in short: as §4
[16] = test system: Haemophilus influenzae; assay: Antimicrobial activity against beta-lactamase-negative ampicillin resistant Haemophilus influenzae by broth microdilution method
In short: (§5)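 CLSI broth microdilution in Haemophilus test medium (cation-adjusted Mueller-Hinton base) against clinical H. influenzae isolates of the stated phenotype. Ceftaroline was compared with ceftriaxone, levofloxacin and imipenem. Activity was expressed as MICs (MIC90 in μg/ml).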

[17] = test system: Staphylococcus; assay: Antimicrobial activity against methicillin-resistant coagulase-negative Staphylococcus by broth microdilution method; in short: as §3
[18] = test system: Enterobacter cloacae; assay: Antimicrobial activity against ESBL-negative Enterobacter cloacae by broth microdilution method; in short: as §4
[19] = test system: Proteus vulgaris; assay: Antimicrobial activity against Proteus vulgaris by broth microdilution method; in short: as §4
[20] = test system: Enterococcus faecalis; assay: Antimicrobial activity against vancomycin-susceptible Enterococcus faecalis by broth microdilution method; in short: as §4
[21] = test system: Proteus mirabilis; assay: Antimicrobial activity against Proteus mirabilis by broth microdilution method; in short: as §4
[22] = test system: Haemophilus influenzae; assay: Antimicrobial activity against beta-lactamase-negative Haemophilus influenzae by broth microdilution method; in short: as §5
[23] = test system: Staphylococcus aureus; assay: Antimicrobial activity against vancomycin-resistant Staphylococcus aureus by broth microdilution method; in short: as §3
[24] = test system: Klebsiella aerogenes; assay: Antimicrobial activity against ESBL-negative Enterobacter aerogenes by broth microdilution method; in short: as §4
[25] = test system: Shigella sp.; assay: Antimicrobial activity against Shigella spp. by broth microdilution method; in short: as §4
[26] = test system: Providencia rettgeri; assay: Antimicrobial activity against Proteus rettgeri by broth microdilution method; in short: as §4
[27] = test system: Serratia marcescens; assay: Antimicrobial activity against Serratia marcescens by broth microdilution method; in short: as §4
[28] = test system: Pseudomonas aeruginosa; assay: Antimicrobial activity against multidrug resistant Pseudomonas aeruginosa by broth microdilution method; in short: as §3
[29] = test system: Escherichia coli; assay: Antimicrobial activity against ESBL-positive Escherichia coli by broth microdilution method; in short: as §4
[30] = test system: Haemophilus influenzae; assay: Antimicrobial activity against beta-lactamase-positive Haemophilus influenzae by broth microdilution method
In short: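 H. influenzae isolates were tested by CLSI broth microdilution using Haemophilus test medium. The MIC was read and MIC90 (μg/ml) reported for the group. Ceftriaxone, levofloxacin and imipenem served as comparators.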

[31] = test system: Salmonella sp.; assay: Antimicrobial activity against Salmonella spp. by broth microdilution method; in short: as §4
[32] = test system: Enterococcus faecalis; assay: Antimicrobial activity against Enterococcus faecalis by broth microdilution method; in short: as §4
[33] = test system: Enterococcus faecium; assay: Antimicrobial activity against vancomycin-susceptible Enterococcus faecium by broth microdilution method; in short: as §4
[34] = test system: Moraxella catarrhalis; assay: Antimicrobial activity against Moraxella catarrhalis by broth microdilution method; in short: as §4
[35] = test system: Providencia stuartii; assay: Antimicrobial activity against Proteus stuartii by broth microdilution method; in short: as §4
[36] = test system: Burkholderia cepacia; assay: Antimicrobial activity against Burkholderia cepacia by broth microdilution method; in short: as §4
[37] = test system: Klebsiella pneumoniae; assay: Antimicrobial activity against ESBL-positive Klebsiella pneumoniae by broth microdilution method; in short: as §4
[38] = test system: Listeria monocytogenes; assay: Antimicrobial activity against Listeria monocytogenes by broth microdilution method; in short: as §4
[39] = test system: Streptococcus pneumoniae; assay: Antimicrobial activity against penicillin-intermediate Streptococcus pneumoniae by broth microdilution method; in short: as §2
[40] = test system: Morganella morganii; assay: Antimicrobial activity against Morganella morganii by broth microdilution method; in short: as §4
[41] = test system: Corynebacterium jeikeium; assay: Antimicrobial activity against Corynebacterium jeikeium by broth microdilution method; in short: as §4

For C[C@@H](O)[C@H]1C(=O)N2C(C(=O)O)=C(SCCNC=N)C[C@H]12 [IMIPENEM ANHYDROUS], the MIC [1] was 0.015 µg/mL (≈ 0.0501 µM), the MIC50 [1] was 0.015 µg/mL (≈ 0.0501 µM) and the MIC90 [1] was 0.12 µg/mL (≈ 0.401 µM). For the same molecule, the MIC [2] was 0.015 µg/mL (≈ 0.0501 µM), the MIC50 [2] was 0.015 µg/mL (≈ 0.0501 µM) and the MIC90 [2] was 0.015 µg/mL (≈ 0.0501 µM). The MIC50 [3] was 0.03 µg/mL (≈ 0.1 µM), the MIC90 [3] was 0.25 µg/mL (≈ 0.835 µM) and the MIC50 [4] was 0.5 µg/mL (≈ 1.67 µM). It also gave an MIC90 [4] of 1 µg/mL (≈ 3.34 µM), an MIC [5] of 0.015 µg/mL (≈ 0.0501 µM) and an MIC50 [5] of 0.015 µg/mL (≈ 0.0501 µM). For the same molecule, the MIC90 [5] was 0.015 µg/mL (≈ 0.0501 µM), the MIC [6] was 0.015 µg/mL (≈ 0.0501 µM) and the MIC50 [6] was 0.015 µg/mL (≈ 0.0501 µM). The MIC90 [6] was 0.015 µg/mL (≈ 0.0501 µM), the MIC50 [7] was 0.25 µg/mL (≈ 0.835 µM) and the MIC90 [7] was 32 µg/mL (≈ 107 µM). The MIC [8] was 0.015 µg/mL (≈ 0.0501 µM), the MIC50 [8] was 0.015 µg/mL (≈ 0.0501 µM) and the MIC90 [8] was 0.015 µg/mL (≈ 0.0501 µM). It also gave an MIC50 [9] of over 32 µg/mL, an MIC90 [9] of over 32 µg/mL and an MIC [10] of 1 µg/mL (≈ 3.34 µM). The MIC50 [10] was 1 µg/mL (≈ 3.34 µM), the MIC90 [10] was 16 µg/mL (≈ 53.4 µM) and the MIC [11] was 0.015 µg/mL (≈ 0.0501 µM). For the same molecule, the MIC50 [11] was 0.015 µg/mL (≈ 0.0501 µM), the MIC90 [11] was 0.03 µg/mL (≈ 0.1 µM) and the MIC50 [12] was 0.25 µg/mL (≈ 0.835 µM). For the same molecule, the MIC90 [12] was 0.5 µg/mL (≈ 1.67 µM), the MIC [13] was 0.015 µg/mL (≈ 0.0501 µM) and the MIC50 [13] was 0.015 µg/mL (≈ 0.0501 µM). It also gave an MIC90 [13] of 0.03 µg/mL (≈ 0.1 µM), an MIC50 [14] of 0.25 µg/mL (≈ 0.835 µM) and an MIC90 [14] of over 32 µg/mL. The MIC50 [15] was over 32 µg/mL, the MIC90 [15] was over 32 µg/mL and the MIC50 [16] was 0.5 µg/mL (≈ 1.67 µM). The MIC90 [16] was 1 µg/mL (≈ 3.34 µM), the MIC50 [17] was 0.25 µg/mL (≈ 0.835 µM) and the MIC90 [17] was 32 µg/mL (≈ 107 µM). For the same molecule, the MIC50 [18] was 0.25 µg/mL (≈ 0.835 µM), the MIC90 [18] was 0.5 µg/mL (≈ 1.67 µM) and the MIC50 [19] was 2 µg/mL (≈ 6.68 µM). It also gave an MIC90 [19] of 4 µg/mL (≈ 13.4 µM), an MIC50 [20] of 1 µg/mL (≈ 3.34 µM) and an MIC90 [20] of 2 µg/mL (≈ 6.68 µM). It also gave an MIC50 [21] of 2 µg/mL (≈ 6.68 µM), an MIC90 [21] of 4 µg/mL (≈ 13.4 µM) and an MIC50 [22] of 0.5 µg/mL (≈ 1.67 µM). It also gave an MIC90 [22] of 0.5 µg/mL (≈ 1.67 µM), an MIC [23] of 1 µg/mL (≈ 3.34 µM) and an MIC50 [24] of 1 µg/mL (≈ 3.34 µM). For the same molecule, the MIC90 [24] was 1 µg/mL (≈ 3.34 µM), the MIC [25] was 0.12 µg/mL (≈ 0.401 µM) and the MIC50 [25] was 0.12 µg/mL (≈ 0.401 µM). The MIC90 [25] was 0.25 µg/mL (≈ 0.835 µM), the MIC50 [26] was 2 µg/mL (≈ 6.68 µM) and the MIC90 [26] was 4 µg/mL (≈ 13.4 µM). It also gave an MIC50 [27] of 0.5 µg/mL (≈ 1.67 µM), an MIC90 [27] of 1 µg/mL (≈ 3.34 µM) and an MIC50 [28] of 8 µg/mL (≈ 26.7 µM). The MIC90 [28] was 16 µg/mL (≈ 53.4 µM), the MIC50 [29] was 0.12 µg/mL (≈ 0.401 µM) and the MIC90 [29] was 0.25 µg/mL (≈ 0.835 µM). For the same molecule, the MIC50 [30] was 0.25 µg/mL (≈ 0.835 µM), the MIC90 [30] was 0.5 µg/mL (≈ 1.67 µM) and the MIC50 [31] was 0.25 µg/mL (≈ 0.835 µM). The MIC90 [31] was 0.25 µg/mL (≈ 0.835 µM), the MIC50 [32] was 1 µg/mL (≈ 3.34 µM) and the MIC90 [32] was 2 µg/mL (≈ 6.68 µM). It also gave an MIC50 [33] of 4 µg/mL (≈ 13.4 µM), an MIC90 [33] of over 32 µg/mL and an MIC50 [34] of 0.06 µg/mL (≈ 0.2 µM). For the same molecule, the MIC90 [34] was 0.06 µg/mL (≈ 0.2 µM), the MIC50 [35] was 2 µg/mL (≈ 6.68 µM) and the MIC90 [35] was 4 µg/mL (≈ 13.4 µM). It also gave an MIC50 [36] of 8 µg/mL (≈ 26.7 µM), an MIC90 [36] of 32 µg/mL (≈ 107 µM) and an MIC50 [37] of 0.12 µg/mL (≈ 0.401 µM). It also gave an MIC90 [37] of 0.25 µg/mL (≈ 0.835 µM), an MIC50 [38] of 0.06 µg/mL (≈ 0.2 µM) and an MIC90 [38] of 0.06 µg/mL (≈ 0.2 µM). For the same molecule, the MIC50 [39] was 0.03 µg/mL (≈ 0.1 µM), the MIC90 [39] was 0.06 µg/mL (≈ 0.2 µM) and the MIC50 [40] was 4 µg/mL (≈ 13.4 µM). The MIC90 [40] was 4 µg/mL (≈ 13.4 µM), the MIC50 [41] was over 32 µg/mL and the MIC90 [41] was over 32 µg/mL.
